# UPR CHOP act: activators of apoptotic arm of unfolded protein response (CHOP) | CHO-CHOP luciferase reporter, UPR activation, luminescence; percent of tunicamycin response over DMSO baseline | activation, % at 10 µM | hit rate 0.34% among 330,000 | AID 449763;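 active = at 10 µM dose, activation of 40% or more, normalized to positive control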
#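 Assay system: CHO-CHOP cells, stable luciferase reporter of PERK-eIF2a-CHOP signalling / Buffer or medium: F12 plus 10% serum / Compound dosing: one dose, 10 µM in 0.5% DMSO / Times: 6 h compound treatment, 37 °C / Technique: luciferase luminescence / Read-out: % reporter activation, DMSO baseline versus tunicamycin full activation / Benchmarks: tunicamycin and DMSO controls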
# CHOP inh: inhibitors of CHOP induction in ER stress response; inhibition, % at 10 µM; hit rate 3.8% among 220,000; CHO-K1 CHOP-promoter luciferase, tunicamycin-induced, 15-18 h;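 active = compounds that reduced the stress-induced luciferase reporter signal by more than about 70% of percent inhibition, limit read from the data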
# UCH37 inh: inhibitors of human deubiquitinating enzyme UCH37; hit rate 0.33% among 330,000; purified proteasome/UCH37, Ub-AMC cleavage fluorescence; inhibition, % (test concentration not listed); AID 588478; Q9Y5K5;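 active = mean inhibition over replicate wells above about 20%, limit read from the data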
# Target sequence (Q9Y5K5 whole entry, looked up): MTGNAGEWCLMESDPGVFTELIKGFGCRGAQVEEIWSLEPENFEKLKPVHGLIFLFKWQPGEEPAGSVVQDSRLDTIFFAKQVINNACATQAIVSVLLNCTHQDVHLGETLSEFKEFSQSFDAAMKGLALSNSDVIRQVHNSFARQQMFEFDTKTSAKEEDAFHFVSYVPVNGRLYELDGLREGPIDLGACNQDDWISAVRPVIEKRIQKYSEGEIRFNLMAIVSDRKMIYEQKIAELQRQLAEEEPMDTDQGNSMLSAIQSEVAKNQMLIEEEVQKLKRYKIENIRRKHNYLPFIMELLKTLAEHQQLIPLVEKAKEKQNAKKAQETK
#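 Material: Human UCH37 enzyme supplied as purified proteasome complex | Schedule: 30 min preincubation with enzyme, 25 min cleavage at room temperature | Detection: AMC fluorescence 355/460 nm | Measure: % inhibition of Ub-AMC cleavage fluorescence | Controls: Wells without proteasome as full block, compound-free enzyme plus substrate as uninhibited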
# XBP1 UPR activ: activators of adaptive arm of unfolded protein response (XBP1); CHO-XBP1 luciferase reporter, IRE1-XBP1 UPR activation, luminescence; percent of tunicamycin response, DMSO as zero; activation, % at 20 µM; hit rate 0.33% among 330,000; AID 463104;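 active = versus positive control, 20 µM dose yields 30% or more activation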
#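 Material: CHO cell line with stable XBP1 luciferase reporter; schedule: 16-18 h cell attachment at 37 °C, then 6 h compound exposure; signal: glow luminescence from Steady-Glo reagent; medium: serum-containing F12 medium, 10% FBS; benchmarks: tunicamycin 10 µg/mL and vehicle-only wells; read-out: percent activation relative to tunicamycin reference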
# CTSL1 counter: cathepsin L1 inhibition, PFM18AAP counter-screen | recombinant F. hepatica cathepsin L1, Z-Leu-Arg-MCA fluorescence | inhibition, % at 5.96 µM | hit rate 0.49% among 300,000 | AID 1906;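 active = inhibition above the mean of all tested compounds plus 3 SD, set per screening campaign, cut at about 17% in these data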
# A number is an active result; . = inactive; / = no result given; ! = a repeat was not active. This excerpt belongs to a sample that is enriched for hits.
SMILES,UPR CHOP act,CHOP inh,UCH37 inh,XBP1 UPR activ,CTSL1 counter
Cc1ccccc1NC(=O)Cn1cnc2c(oc3nc4c(cc32)COC(C)(C)C4)c1=O,.,.,.,.,.
N#C/C(=C/c1ccc(-c2ccc(S(N)(=O)=O)cc2)o1)c1nc2ccccc2s1,.,89,.,.,.
C=CCNC(=S)NN=Cc1ccc(OCc2ccccc2)cc1,/,/,.,/,/
COc1cc(/C=N/NC(=O)c2cccc([N+](=O)[O-])c2)ccc1OCc1ccccc1,.,.,/,.,.
Nc1ccc(Br)c2cccnc12,.,.,25,.,.
C=C(C)C1CC=C(C)/C(=N\NC(=O)CCC(=O)Nc2ccc(C)c(C)c2)C1 (stereo not drawn),.,77,/,.,.
CCCN(CCC)Cc1c(C(=O)NN=Cc2ccc(Br)cc2)nnn1-c1nonc1N,/,/,.,/,/
Cc1ccc(N=N/C(=C\O)C(=O)c2ccc(Cl)cc2)cc1,.,95.2,.,.,.
CCCCCCCCCCCCCCCC[N+](C)(C)CCN(Cc1ccc(OC)cc1)c1ncccn1,.,/,26.5,.,.
COc1cc(C=NNC(=O)C(=O)NCC2CCCO2)cc(Cl)c1O (stereo not drawn),/,/,.,/,/
O=C(NCc1ccc2c(c1)OCO2)c1cc2n(n1)C(C(F)(F)F)CC(c1ccc3c(c1)OCO3)N2 (stereo not drawn),.,.,.,.,.
COc1ccc(N2C(=S)N=C(Nc3ccccc3)C23CCCCC3)cc1,.,101,.,.,.
C=CCNc1nc2c(c(=O)[nH]c(=O)n2C)n1CCCCC,.,71,.,.,.
CC1(OC(=O)C2CCCC2)C(=O)C=C2C=C(c3ccsc3)N(Cc3ccco3)C=C2C1=O (stereo not drawn),.,.,.,.,22.1
COc1cccc(C(=O)NN=C(C)c2ccc(NC(=O)Cc3ccccc3)cc2)c1OC,/,/,.,/,/
CCOc1cc(N2CCOCC2)c(OCC)cc1NC(=O)CN1C(=O)NC(C)(C2CC2)C1=O (stereo not drawn),.,.,.,.,37
Cc1ccc(-c2nc(-c3ccncc3)no2)cc1,/,/,.,/,/
O=C(Nc1ccccc1)Nc1nnc(SCc2ccc(Cl)cc2)s1,.,90,/,.,.
Cc1cc(C(=O)COc2cccnc2[N+](=O)[O-])c(C)n1-c1ccccc1,.,75,/,.,.
CC(C)c1nc(Cl)c(C#N)c2c1CCC2,.,.,.,.,.
CC(=O)[C@@H]1[C@@H]2C(=O)N(Cc3ccccc3)C(=O)[C@@H]2C2c3ccccc3C=CN21 (stereo partly drawn),.,.,58,.,.
COc1ccc(OC)c(/C=N/N(C)c2ccccc2)c1,.,72,/,.,.
O=C(Nc1ccccc1)C(Cl)C(=O)c1ccccc1 (stereo not drawn),.,/,.,.,.
CC(Cl)C(=O)Nc1cc(C(C)(C)C)nn1-c1ccccc1 (stereo not drawn),.,.,.,.,.
CC(=NOCC(=O)NCCCCCCNC(=O)CON=C(C)c1cccs1)c1cccs1,/,/,.,/,/
SMILES,UPR CHOP act,CHOP inh,UCH37 inh,XBP1 UPR activ,CTSL1 counter
CC(C)Oc1ccc(C(=O)Nc2ccc(Cl)c(S(=O)(=O)Nc3ccc(Cl)cc3)c2)cc1,.,71,.,.,.
CCN(CCCNC(=O)CN1C(=O)COc2ccccc21)c1cccc(C)c1,.,86.5,.,.,.
Cc1ccc(Cl)cc1NC(=O)COC(=O)C12CC3CC(CC(C3)C1)C2,.,78.9!,.,.,.
O=c1cc(NS(=O)(=O)c2ccccc2)nc(SCc2c(Cl)cccc2Cl)[nH]1,.,80,.,.,.
Cc1cccc(N=Cc2sc3ccccc3c2O)n1,/,/,.,/,/
CCOc1ccccc1Nc1nc(-c2sc(NC(=O)c3ccc([N+](=O)[O-])cc3)nc2C)cs1,.,81.7,/,.,.
O=S(=O)(c1ccc(-c2csc(Nc3ccc(F)cc3)n2)cc1)N1CCCC1,.,90.0,.,.,.
CCOc1cc(C=NNC(=O)c2ccc(N(C)S(=O)(=O)c3ccccc3)cc2)ccc1OC,/,/,.,/,/
O=C(Nc1nc(-c2ccccc2)cs1)Nc1ccc(F)cc1F,.,89,.,.,.
O=C(NN=Cc1ccncc1)c1ccc(NS(=O)(=O)c2cccs2)cc1,/,/,.,/,/
COc1ccc(CCC(=O)NN=C(C)c2ccc3c(c2)OCO3)cc1,/,/,.,/,/
Cc1ccc(-c2nnn(CC(=O)N(CC3CCCO3)C(C(=O)NC3CCCC3)c3ccc(F)cc3)n2)o1 (stereo not drawn),.,80,.,.,.
O=C1C(=O)c2ccccc2C(O)=C1c1ccccc1F,.,.,.,.,.
COC(=O)c1cn(-c2ccccc2)nc1-c1ccccc1,.,.,.,.,.
CN(C)c1cccc(C(=O)OCc2cc(=O)oc3cc(O)ccc23)c1,.,90,.,.,.
O=C(NN=Cc1cccc(Oc2ccccc2)c1)c1cccc(Br)c1,/,/,.,/,/
CC(=O)c1ccc(-n2nnnc2SCC(=O)Nc2sc(C)c(C)c2C#N)cc1,.,81,.,.,.
O=C(Nc1ccccc1)N(C1=NCCC1)c1ccc(OC(F)F)cc1,.,81,.,.,.
Oc1ccc(NCc2ccccc2OCc2ccccc2F)cc1,.,85,.,.,.
COC(=O)c1cn(NC(=O)CCC2CCCC2)c(=O)c2ccccc12,.,.,.,.,.
O=C(CNC(=O)c1ccco1)NN=Cc1cc(Br)ccc1O,/,/,.,/,/
Cc1noc(C)c1S(=O)(=O)N(CC(=O)Nc1ccc2c(c1)OCO2)c1ccc(C(C)C)cc1,.,80.7,.,.,.
COc1cc(C=NNC(=S)NCc2ccco2)cc(OC)c1OC,/,/,.,/,/
COc1ccc(C=NNC(=O)CCCC(=O)NC2CCCCC2)cc1,/,/,.,/,/
COc1ccc(OC)c(Nc2cc3ccccc3c(=O)[nH]2)c1,.,/,.,.,69.8
SMILES,UPR CHOP act,CHOP inh,UCH37 inh,XBP1 UPR activ,CTSL1 counter
CCOC(=O)C1(S(=O)(=O)c2ccc(Cl)cc2)CCN(Cc2ccc(C)cc2)CC1,.,74,.,.,.
Cc1ccc(-n2nnnc2-c2ccccc2)cc1,.,.,.,.,.
O=C(NN=Cc1cc(Br)c(O)c(Br)c1)C1CC1,/,/,.,/,/
C[C@@H]1CN([C@H](C)CO)C(=O)Cc2cc(NS(=O)(=O)c3ccc(F)cc3)ccc2O[C@H]1CN(C)Cc1ccc(C(=O)O)cc1,.,/,.,.,/
C/C(=C/CCC(C)C1CCC2(C)C3CCC4C(C)(C)C(=O)CCC4(C)C3=CCC12C)C(=O)O (stereo not drawn),/,.,/,/,/
NC(=NO)c1ccccc1-n1cccc1,/,/,.,/,/
COc1cc(C=Nn2c(SC)nnc(C(C)(C)C)c2=O)ccc1O,/,/,35,/,/
COc1ccccc1NCC(=O)NN=C/C=C/c1ccccc1,/,/,.,/,/
